Laboratory results published in ChEMBL document CHEMBL2177062, “Bile acid-based 1,2,4-trioxanes: synthesis and antimalarial assessment” (J Med Chem, 2012).
Activity calls are given as the source filed them. No cut-off for these calls is given here.

How the values were obtained:
[1] = Lipophilicity, log P of the compound; assay type: physicochemical; conditions: octanol/water
In short: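 log P calculated in silico, not measured experimentally.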

[2] = test system: Plasmodium yoelii nigeriensis; assay: Antimalarial activity in multidrug-resistant Plasmodium yoelii nigeriensis infected Swiss mouse assessed as suppression of parasitaemia at 24 mg/kg, po two devided dose daily for 4 days; assay type: functional
In short: (§1)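 Swiss mice of either sex (20 2 g) inoculated ip with 1 × 10⁶ MDR P. yoelii nigeriensis parasites on day 0. Five mice per dose, given oral doses in groundnut oil from day 0 to 3, twice daily. Parasitaemia read from thin blood smears on day 4. Suppression = [(C − T)/C] × 100 versus untreated controls. 100% means no parasites seen in 50 oil-immersion fields.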

[3] = test system: Plasmodium yoelii nigeriensis; assay: Antimalarial activity in multidrug-resistant Plasmodium yoelii nigeriensis infected Swiss mouse assessed as suppression of parasitaemia at 48 mg/kg, po two devided dose daily for 4 days; assay type: functional; in short: as §1
[4] = test system: Plasmodium yoelii nigeriensis; assay: Antimalarial activity in multidrug-resistant Plasmodium yoelii nigeriensis infected Swiss mouse assessed as suppression of parasitaemia at 96 mg/kg, po two devided dose daily for 4 days; assay type: functional; in short: as §1
[5] = test system: Plasmodium yoelii nigeriensis; assay: Antimalarial activity in multidrug-resistant Plasmodium yoelii nigeriensis infected Swiss mouse assessed as disease cure at 24 mg/kg, po two devided dose daily for 4 days by 28 day survival assay; assay type: functional
In short: (§2)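 Swiss mice of either sex (20 2 g) inoculated ip with 1 × 10⁶ MDR P. yoelii nigeriensis (chloroquine-, mefloquine-, halofantrine-resistant) parasites on day 0. Five mice per dose. Oral dosing in groundnut oil (0.1 mL per dose) from day 0 to 3, as two divided doses daily. Thin blood smears on day 4, then twice weekly to day 28. Mice without patent infection by day 28 scored cured; % protection = fraction of mice cured. β-arteether as positive control.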

[6] = test system: Plasmodium yoelii nigeriensis; assay: Antimalarial activity in multidrug-resistant Plasmodium yoelii nigeriensis infected Swiss mouse assessed as disease cure at 48 mg/kg, po two devided dose daily for 4 days by 28 day survival assay; assay type: functional, organism-based; set-up: dose 48 mg/kg; in short: as §2
[7] = test system: Plasmodium yoelii nigeriensis; assay: Antimalarial activity in multidrug-resistant Plasmodium yoelii nigeriensis infected Swiss mouse assessed as disease cure at 96 mg/kg, po two devided dose daily for 4 days by 28 day survival assay; assay type: functional; in short: as §2

| SMILES | Activity [2] [%] | Activity ([4]; 96 mg/kg) [%] | Activity [5] | Activity [6] | Activity [7] | other results |
| --- | --- | --- | --- | --- | --- | --- |
| C=C(c1ccc(Br)cc1)[C@@H]1CO[C@@]2(CC[C@@]3(C)[C@H](CC[C@@H]4[C@@H]3CC[C@]3(C)[C@@H](C(C)=O)CC[C@@H]43)C2)OO1 (relative stereo; form 1) [listing 1 of 2 here] | 100 | 100 |  |  |  | logP [1]: 8.03; Activity [3]: 100% |
| C=C(c1ccc(F)cc1)[C@@H]1CO[C@@]2(CC[C@@]3(C)[C@H](CC[C@@H]4[C@@H]3CC[C@]3(C)[C@@H](C(C)=O)CC[C@@H]43)C2)OO1 (relative stereo; form 1) [listing 1 of 2 here] |  |  |  |  |  | Activity ([3]; 48 mg/kg): 88.03% |
| C=C(c1ccc(Br)cc1)[C@@H]1CO[C@@]2(CC[C@@]3(C)[C@H](CC[C@@H]4[C@@H]3CC[C@]3(C)[C@@H](C(C)=O)CC[C@@H]43)C2)OO1 (relative stereo; form 1) [listing 2 of 2 here] |  |  | inactive | inactive | Active |  |
| C=C(c1ccc(F)cc1)[C@@H]1CO[C@@]2(CC[C@@]3(C)[C@H](CC[C@@H]4[C@@H]3CC[C@]3(C)[C@@H](C(C)=O)CC[C@@H]43)C2)OO1 (relative stereo; form 1) [listing 2 of 2 here] |  |  |  | inactive |  |  |
| C=C(c1ccccc1)[C@@H]1CO[C@@]2(CC[C@@]3(C)[C@H](CC[C@@H]4[C@@H]3CC[C@]3(C)[C@@H](C(C)=O)CC[C@@H]43)C2)OO1 (relative stereo; form 2) [listing 1 of 2 here] | 100 | 100 | 60% |  |  | logP [1]: 7.2; Activity [3]: 100% |
| C=C(c1ccc(F)cc1)[C@@H]1CO[C@@]2(CC[C@@]3(C)[C@H](CC[C@@H]4[C@@H]3CC[C@]3(C)[C@@H](C(C)=O)CC[C@@H]43)C2)OO1 (relative stereo; form 2) [listing 1 of 2 here] | 100 |  | 60% |  |  | logP [1]: 7.36; Activity ([3]; 48 mg/kg): 100%; Activity [4]: 100% |
| C=C(c1ccc(Cl)cc1)[C@@H]1CO[C@@]2(CC[C@@]3(C)[C@H](CC[C@@H]4[C@@H]3CC[C@]3(C)[C@@H](C(C)=O)CC[C@@H]43)C2)OO1 (relative stereo; form 2) [listing 1 of 2 here] | 100 | 100 | 60% |  |  | logP [1]: 7.76; Activity [3]: 100% |
| C=C(c1ccccc1)[C@@H]1CO[C@@]2(CC[C@@]3(C)[C@H](CC[C@@H]4[C@@H]3CC[C@]3(C)[C@@H]([C@H](C)C(C)=O)CC[C@@H]43)C2)OO1 (relative stereo; form 2) |  | 100 |  |  | 60% |  |
| C=C(c1ccc(F)cc1)[C@@H]1CO[C@@]2(CC[C@@]3(C)[C@H](CC[C@@H]4[C@@H]3CC[C@]3(C)[C@@H]([C@H](C)C(C)=O)CC[C@@H]43)C2)OO1 (relative stereo; form 2) |  | 100 |  |  | 60% |  |
| C=C(c1ccccc1)[C@@H]1CO[C@@]2(CC[C@@]3(C)[C@H](CC[C@@H]4[C@@H]3CC[C@]3(C)[C@@H]([C@H](C)CCC(=O)OC)CC[C@@H]43)C2)OO1 (relative stereo; form 2) |  | 43.56 |  |  |  |  |
| C=C(c1ccc(Cl)cc1)[C@@H]1CO[C@@]2(CC[C@@]3(C)[C@H](CC[C@@H]4[C@@H]3CC[C@]3(C)[C@@H](C(C)=O)CC[C@@H]43)C2)OO1 (relative stereo; form 2) [listing 2 of 2 here] |  |  |  | Active | Active |  |
| C=C(c1ccc(F)cc1)[C@@H]1CO[C@@]2(CC[C@@]3(C)[C@H](CC[C@@H]4[C@@H]3CC[C@]3(C)[C@@H](C(C)=O)CC[C@@H]43)C2)OO1 (relative stereo; form 2) [listing 2 of 2 here] |  |  |  | Active | Active |  |
| C=C(c1ccccc1)[C@@H]1CO[C@@]2(CC[C@@]3(C)[C@H](CC[C@@H]4[C@@H]3CC[C@]3(C)[C@@H](C(C)=O)CC[C@@H]43)C2)OO1 (relative stereo; form 2) [listing 2 of 2 here] |  |  |  | Active | Active |  |
| CCO[C@H]1O[C@@H]2O[C@@]3(C)CC[C@H]4[C@H](C)CC[C@@H]([C@H]1C)[C@@]24OO3 [ARTEMOTIL] | 100 |  | 20% | Active |  | Activity [3]: 100% |
